Measured values from different studies.
Compare with care: the assays were run in different laboratories.
Target: Phosphatidylinositol 3-kinase C2 domain-containing subunit gamma (PIK3C2G, Homo sapiens, UniProt O75747)
One construct used (O75747 1-1486): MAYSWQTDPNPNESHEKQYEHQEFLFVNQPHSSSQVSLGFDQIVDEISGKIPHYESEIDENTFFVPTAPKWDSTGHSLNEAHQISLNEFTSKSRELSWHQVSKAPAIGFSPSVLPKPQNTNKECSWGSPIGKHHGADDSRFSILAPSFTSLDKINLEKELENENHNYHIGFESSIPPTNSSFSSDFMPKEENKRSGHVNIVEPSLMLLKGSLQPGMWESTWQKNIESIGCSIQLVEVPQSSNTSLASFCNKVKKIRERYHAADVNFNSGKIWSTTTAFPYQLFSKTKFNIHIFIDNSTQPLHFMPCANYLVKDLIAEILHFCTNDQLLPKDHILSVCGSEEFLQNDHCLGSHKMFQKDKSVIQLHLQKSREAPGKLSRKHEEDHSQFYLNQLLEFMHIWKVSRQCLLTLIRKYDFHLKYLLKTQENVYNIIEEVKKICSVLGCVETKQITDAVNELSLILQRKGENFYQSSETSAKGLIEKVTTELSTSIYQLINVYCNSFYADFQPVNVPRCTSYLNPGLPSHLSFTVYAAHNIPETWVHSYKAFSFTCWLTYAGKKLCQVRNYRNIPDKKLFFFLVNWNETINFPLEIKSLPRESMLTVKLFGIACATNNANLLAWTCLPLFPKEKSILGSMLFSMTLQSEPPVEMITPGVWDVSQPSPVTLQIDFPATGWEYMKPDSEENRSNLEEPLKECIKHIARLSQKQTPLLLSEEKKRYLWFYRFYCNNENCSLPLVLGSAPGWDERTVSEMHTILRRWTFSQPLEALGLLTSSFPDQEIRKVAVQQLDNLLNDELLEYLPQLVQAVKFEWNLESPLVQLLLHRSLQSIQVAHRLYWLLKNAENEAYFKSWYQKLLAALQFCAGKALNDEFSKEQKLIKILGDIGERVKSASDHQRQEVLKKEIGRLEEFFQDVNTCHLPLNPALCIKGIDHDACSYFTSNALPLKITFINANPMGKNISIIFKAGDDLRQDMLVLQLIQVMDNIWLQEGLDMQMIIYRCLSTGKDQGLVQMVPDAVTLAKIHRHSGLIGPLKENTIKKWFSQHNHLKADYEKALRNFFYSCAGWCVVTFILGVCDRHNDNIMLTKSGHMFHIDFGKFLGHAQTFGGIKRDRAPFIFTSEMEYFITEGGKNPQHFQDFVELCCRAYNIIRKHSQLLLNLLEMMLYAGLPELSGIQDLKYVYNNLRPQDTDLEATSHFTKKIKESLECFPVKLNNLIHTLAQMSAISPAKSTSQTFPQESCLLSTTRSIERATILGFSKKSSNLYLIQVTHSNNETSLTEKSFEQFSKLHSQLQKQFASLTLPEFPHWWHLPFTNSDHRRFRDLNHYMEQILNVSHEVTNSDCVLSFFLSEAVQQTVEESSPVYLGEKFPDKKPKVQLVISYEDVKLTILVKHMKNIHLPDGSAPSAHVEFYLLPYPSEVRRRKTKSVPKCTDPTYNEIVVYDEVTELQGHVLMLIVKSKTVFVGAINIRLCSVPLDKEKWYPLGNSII

CCN1CCN(Cc2ccc(C(=O)Nc3ccc(C)c(Oc4ccc5c(c4)CC(=O)N5)c3)cc2C(F)(F)F)CC1  remaining binding (binding, competition with immobilised ligand; 1 µM): 100%
Cc1cnc(Nc2ccc(C(=O)N3CCC(N4CCCC4)CC3)cc2)nc1-c1cc2ccccc2s1  remaining binding (binding, competition with immobilised ligand; 1 µM): 90%
Cc1nc(NC(=O)N2CCC[C@H]2C(N)=O)sc1-c1ccnc(C(C)(C)C(F)(F)F)c1  remaining binding (binding, competition with immobilised ligand; 10 µM): 9.6%
CN(CCCC(F)(F)F)c1nccc(-c2cnn3ncccc23)n1  remaining binding (binding; 1 µM): 100%
CC1=C(C#N)C(c2ccc3c(c2)c(NC(=O)c2ccccc2C)nn3C)C(C#N)=C(C)N1  remaining binding (cell-free assay, competition with immobilised ligand; 1 µM): 61%
N[C@H]1CCN(c2nccc(-c3cnn4ncccc34)n2)C1  remaining binding (binding; 1 µM): 100%
O=C(c1ccc(Nc2nccc(-c3cc4ccccc4s3)n2)cc1)N1CCC(N2CCCC2)CC1  remaining binding (binding, competition with immobilised ligand; 1 µM): 100%
COc1ccnn2ncc(-c3ccnc(N(C)C)n3)c12  remaining binding (binding; 1 µM): 93%
CN(C)C(=O)Cn1cc(-c2nc([C@@](C)(c3ccc(-c4cnc(N)nc4)cc3)C3CC3)no2)cn1  remaining binding (cell-free assay, competition with immobilised ligand; 1 µM): 66%
FC(F)(F)Oc1cccc(-c2cnc3ccc(-c4ccncc4)nn23)c1  remaining binding (cell-free assay, competition with immobilised ligand; 5 µM): 34%
Cc1nc(C2CCN(C(=O)c3ccc(OC(F)(F)F)cc3N)CC2)c2ncc(N3CCN(C)CC3)cc2n1  remaining binding (cell-free assay, competition with immobilised ligand; 1 µM): 100%
C[C@H]1CCN(c2nccc(-c3cnn4ncccc34)n2)C1  remaining binding (binding; 1 µM): 79%
O=C(Nc1c[nH]nc1C(=O)NC1CCNCC1)c1cc(F)cc(F)c1  remaining binding (binding, competition with immobilised ligand; 1 µM): 100%
CNC(=O)c1ccc(Nc2ncc(C(F)(F)F)c(NCc3nccnc3N(C)S(C)(=O)=O)n2)cc1  remaining binding (cell-free assay, competition with immobilised ligand; 0.1 µM): 92%
O=C(NCCCN1CCOCC1)c1ccc(Nc2ncc(Cl)c(-c3ccc(Cl)s3)n2)cc1  remaining binding (binding, competition with immobilised ligand; 1 µM): 100%
O=C(NCc1ncc(C(F)(F)F)cc1Cl)c1ccc2c(c1)C1(CCS(=O)(=O)CC1)[C@@H](C1CC1)N2S(=O)(=O)c1ccc(F)cc1  remaining binding (cell-free assay, competition with immobilised ligand; 1 µM): 75%
c1cncc(-c2cccc(Nc3nccc(NC4CCCCC4)n3)c2)c1  remaining binding (binding, competition with immobilised ligand; 10 µM): 51%
CN(C)c1ncc(F)c(-c2cnn3ncccc23)n1  remaining binding (binding; 1 µM): 56%
COc1cnc(Nc2cccc(S(N)(=O)=O)c2)nc1N1CCN(c2ccccc2)C(=O)C1  remaining binding (binding, competition with immobilised ligand; 1 µM): 54%
CCCOc1ccc([C@@H]2[C@@H](C(=O)O)[C@H](c3ccc4c(c3)OCO4)CN2CC(=O)Nc2c(CC)cccc2CC)cc1  remaining binding (cell-free assay, competition with immobilised ligand; 1 µM): 78%
C[C@@H](c1ccc(-n2cnc3c(N)ncnc32)cc1)N1CCc2nn(C)c(Cc3ccccc3)c2C1=O  remaining binding (binding, competition with immobilised ligand; 0.1 µM): 92%
